Columns and labels:
[1] = Stability of the compound; format: physicochemical
[2] = tested on: Huh-7; experiment: Cytotoxicity in human HuH7 cells assessed as cell viability after 72 hrs by CellTitre-glo luminescence assay; format: cell-based; settings: huh-7, 72 h
[3] = Clearance in Sprague-Dawley rat at 1 mg/kg, iv and 5 mg/kg, po; format: ADME, organism-based; settings: in vivo
[4] = Inhibition of C-terminal 6xHis-tagged Hepatitis C virus genotype 1b BK NS5B Cdelta21 RNA dependent RNA polymerase L47Q/F101Y/[…] mutant after 30 mins in presence of [alpha-33P]; set-up: species or system Hepatitis C virus (isolate BK)
[5] = tested on: Hepatitis C virus; experiment: Antiviral activity against wild type Hepatitis C virus genotype 1b harboring C316N mutant infected in human HuH7 cells assessed as inhibition of viral replication after 48 hrs by luciferase reporter gene assay; format: functional, organism-based, Hepacivirus hominis; settings: Huh-7, 48 h
[6] = tested on: Hepatitis C virus; experiment: Antiviral activity against wild type Hepatitis C virus genotype 1b infected in human HuH7 cells assessed as inhibition of viral replication after 48 hrs by luciferase reporter gene assay; format: functional, organism-based, Hepacivirus hominis; settings: Huh-7, 48 h
Procedure, shortened: (§1)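 Replicon-based readout (stable and transient replicon formats) in place of virus infection, with compound present for 2 days before EC50 determination.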

[7] = tested on: Hepatitis C virus; experiment: Antiviral activity against wild type Hepatitis C virus genotype 1a infected in human HuH7 cells assessed as inhibition of viral replication after 48 hrs by luciferase reporter gene assay; format: functional, organism-based, Hepacivirus hominis; settings: subtype 1a, Huh-7, 48 h; procedure, shortened: as §1
[8] = tested on: Hepatitis C virus; experiment: Antiviral activity against wild type Hepatitis C virus genotype 1a harboring C316Y mutant infected in human HuH7 cells assessed as inhibition of viral replication after 48 hrs by luciferase reporter gene assay; format: functional, organism-based, Hepacivirus hominis; settings: subtype 1a, Huh-7, 48 h
[9] = tested on: Hepatitis C virus; experiment: Antiviral activity against wild type Hepatitis C virus genotype 1b harboring S365T mutant infected in human HuH7 cells assessed as inhibition of viral replication after 72 hrs by Bright-glo luciferase reporter gene assay; format: functional, organism-based, Hepacivirus hominis; settings: Huh-7, 72 h
[10] = tested on: Hepatitis C virus; experiment: Antiviral activity against wild type Hepatitis C virus genotype 1b harboring C316F mutant infected in human HuH7 cells assessed as inhibition of viral replication after 72 hrs by Bright-glo luciferase reporter gene assay; format: functional, organism-based, Hepacivirus hominis; settings: Huh-7, 72 h
[11] = tested on: Hepatitis C virus; experiment: Antiviral activity against wild type Hepatitis C virus genotype 1b harboring C316Y mutant infected in human HuH7 cells assessed as inhibition of viral replication after 72 hrs by Bright-glo luciferase reporter gene assay; format: functional, organism-based, Hepacivirus hominis; settings: Huh-7, 72 h

SMILES	Stability [1]	Activity [2]	clearance [3] [mL/min/kg]	IC50 [4] [nM]	EC50 [5] [nM]	EC50 [6] [nM]	EC50 [7] [nM]	EC50 [8] [nM]	EC50 [9] [nM]	EC50 [10] [nM]	EC50 [11] [nM]
CNC(=O)c1c(-c2ccc(F)cc2)oc2cc(N(C[C@H]3COB(O)C3)S(C)(=O)=O)c(C3CC3)cc12	Stable	Non-toxic	32	50	11	2.9	5.3	–	–	–	–
CNC(=O)c1c(-c2ccc(F)cc2)oc2cc(N(CC3COB(O)C3)S(C)(=O)=O)c(C3CC3)cc12 (racemic)	Stable	Non-toxic	–	50	7.6	2.8	2.9	–	–	–	–
CNC(=O)c1c(-c2ccc(F)cc2)oc2cc(N(Cc3cccc4c3COB4O)S(C)(=O)=O)c(C3CC3)cc12	–	–	–	32	110	4.9	17	–	–	–	–
CNC(=O)c1c(-c2ccc(F)cc2)oc2cc(N(CCC3OB(O)c4ccccc43)S(C)(=O)=O)c(C3CC3)cc12 (racemic)	–	–	–	32	12	3.5	7.4	790	–	–	–
CNC(=O)c1c(-c2ccc(F)cc2)oc2cc(N(Cc3cc(F)c4c(c3)COB4O)S(C)(=O)=O)c(C3CC3)cc12	–	–	–	32	12	3.2	5.8	190	84	110	16
CNC(=O)c1c(-c2ccc(F)cc2)oc2cc(N(Cc3ccc4c(c3)B(O)OC4)S(C)(=O)=O)c(C3CC3)cc12	–	–	–	32	64	4.9	7.4	–	–	–	–
CNC(=O)c1c(-c2ccc(F)cc2)oc2cc(N(CCC3COB(O)C3)S(C)(=O)=O)c(C3CC3)cc12 (racemic)	Stable	Non-toxic	–	50	5.6	3.1	6.1	–	–	–	–
CNC(=O)c1c(-c2ccc(F)cc2)oc2cc(N(C[C@@H]3COB(O)C3)S(C)(=O)=O)c(C3CC3)cc12	–	–	6.6	63	13	4.6	7.6	830	6.5	37	11
CNC(=O)c1c(-c2ccc(F)cc2)oc2cc(N(CC3=CB(O)OC3)S(C)(=O)=O)c(C3CC3)cc12	Stable	Non-toxic	–	50	13	1.9	9.6	–	–	–	–
CNC(=O)c1c(-c2ccc(F)cc2)oc2cc(N(CC3CCB(O)OC3)S(C)(=O)=O)c(C3CC3)cc12 (racemic)	Stable	Non-toxic	–	63	56	6.4	9.7	–	–	–	–
CNC(=O)c1c(-c2ccc(F)cc2)oc2cc(N(Cc3cccc(B(O)O)c3)S(C)(=O)=O)c(C3CC3)cc12	–	–	–	30	120	6.9	8.8	–	–	–	–
CNC(=O)c1c(-c2ccc(F)cc2)oc2cc(N(CC3CCOB(O)C3)S(C)(=O)=O)c(C3CC3)cc12 (racemic)	Stable	Non-toxic	–	80	38	3.7	9.1	–	–	–	–
CNC(=O)c1c(-c2ccc(F)cc2)oc2cc(N(Cc3ccc(C(=O)O)cc3)S(C)(=O)=O)c(C3CC3)cc12	–	–	–	25	3200	150	290	–	–	–	–
CCOP(=O)(OCC)c1ccc(CN(c2cc3oc(-c4ccc(F)cc4)c(C(=O)NC)c3cc2C2CC2)S(C)(=O)=O)cc1	–	–	–	100	480	20	36	–	–	–	–
CNC(=O)c1c(-c2ccc(F)cc2)oc2cc(N(Cc3ccc(P(=O)(O)O)cc3)S(C)(=O)=O)c(C3CC3)cc12	–	–	–	20	> 5000	760	2200	–	–	–	–
CNC(=O)c1c(-c2ccc(F)cc2)oc2cc(N(CC3CCB(O)O3)S(C)(=O)=O)c(C3CC3)cc12 (racemic)	Stable	Non-toxic	–	100	52	6.5	8.8	–	–	–	–
CNC(=O)c1c(-c2ccc(F)cc2)oc2cc(N(CCOCB(O)O)S(C)(=O)=O)c(C3CC3)cc12	–	–	25	40	3.9	3.2	6.7	–	–	–	–
CNC(=O)c1c(-c2ccc(F)cc2)oc2cc(N(Cc3ccc4c(c3)CCOB4O)S(C)(=O)=O)c(C3CC3)cc12	–	–	–	40	9	4.2	7	350	–	–	–
CNC(=O)c1c(-c2ccc(F)cc2)oc2cc(N(Cc3ccc(S(=O)(=O)O)cc3)S(C)(=O)=O)c(C3CC3)cc12	–	–	–	16	> 5000	1800	> 5000	–	–	–	–
CNC(=O)c1c(-c2ccc(F)cc2)oc2cc(N(Cc3ccc(B(O)O)c(OC)c3)S(C)(=O)=O)c(C3CC3)cc12	–	–	–	100	50	3.6	12	–	–	–	–
CNC(=O)c1c(-c2ccc(F)cc2)oc2cc(N(Cc3ccc(B(O)O)c(C)c3)S(C)(=O)=O)c(C3CC3)cc12	–	–	–	80	5.4	2.2	4.8	–	–	–	–
CNC(=O)c1c(-c2ccc(F)cc2)oc2cc(N(Cc3ccc4c(c3)COB4O)S(C)(=O)=O)c(C3CC3)cc12	–	–	–	40	16	2.7	9.5	–	–	–	–
CNC(=O)c1c(-c2ccc(F)cc2)oc2cc(N(Cc3ccccc3)S(C)(=O)=O)c(C3CC3)cc12	–	–	–	50	440	18	58	–	–	–	–

From ChEMBL document CHEMBL3120133, “Discovery of a potent boronic acid derived inhibitor of the HCV RNA-dependent RNA polymerase” (J Med Chem, 2014)
